From PubChem BioAssay
This is a sample that favours compounds with a hit; in the whole collection about 1.4% have one here.
STAT3 act-1: IL-6 driven STAT3 reporter potentiators, primary screen, U3A cells, luciferase, luminescence, MLSCN library | IL-6 STAT3-luciferase reporter; 100% = signal with IL-6 EC80 alone | activation (% of control), % at 5.6 µM | 190,000 compounds, 0.91% hits | AID 871, 2007;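 active means activation above the screen-wide mean of compound activation plus 3 SD, cut at about 130% in these data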;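 further: 0% = background luminescence of wells with medium and substrate only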
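system = STAT3-luciferase reporter U3A cells | reagent = IL-6 stimulus at 33 ng/mL final | timing = 1 h compound pre-exposure, 6 h IL-6 stimulation, 37 °C | measured by = luminescence | evaluation = % activation versus median of IL-6-stimulated wells | control set = IL-6-only wells as 100% reference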
PERK inhibitor: block of dimerizer-induced PERK translation repression, primary screen, PERK inhibitor project, CHO PERK-DD cells, SEAP luminescence, HTS | CHO PERK-DD fusion, SEAP luminescence translation reporter | Eukaryotic translation initiation factor 2-alpha kinase 3 (Homo sapiens), Q9NZJ5 | inhibition, % at 5.6 µM | 220,000 compounds, 0.17% hits | AID 1416, 2008;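 active means inhibition above the mean inhibition of all tested compounds plus 3 SD, set separately per screening campaign, cut at about 2.9% in these data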;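 further: PERK kinase domain activated by AP20187 dimerizer at 100 nM; 0% = DMSO with dimerizer and 100% = rapamycin at 8.4 µM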
Target sequence (Q9NZJ5 whole entry, looked up, the tested form may be a part): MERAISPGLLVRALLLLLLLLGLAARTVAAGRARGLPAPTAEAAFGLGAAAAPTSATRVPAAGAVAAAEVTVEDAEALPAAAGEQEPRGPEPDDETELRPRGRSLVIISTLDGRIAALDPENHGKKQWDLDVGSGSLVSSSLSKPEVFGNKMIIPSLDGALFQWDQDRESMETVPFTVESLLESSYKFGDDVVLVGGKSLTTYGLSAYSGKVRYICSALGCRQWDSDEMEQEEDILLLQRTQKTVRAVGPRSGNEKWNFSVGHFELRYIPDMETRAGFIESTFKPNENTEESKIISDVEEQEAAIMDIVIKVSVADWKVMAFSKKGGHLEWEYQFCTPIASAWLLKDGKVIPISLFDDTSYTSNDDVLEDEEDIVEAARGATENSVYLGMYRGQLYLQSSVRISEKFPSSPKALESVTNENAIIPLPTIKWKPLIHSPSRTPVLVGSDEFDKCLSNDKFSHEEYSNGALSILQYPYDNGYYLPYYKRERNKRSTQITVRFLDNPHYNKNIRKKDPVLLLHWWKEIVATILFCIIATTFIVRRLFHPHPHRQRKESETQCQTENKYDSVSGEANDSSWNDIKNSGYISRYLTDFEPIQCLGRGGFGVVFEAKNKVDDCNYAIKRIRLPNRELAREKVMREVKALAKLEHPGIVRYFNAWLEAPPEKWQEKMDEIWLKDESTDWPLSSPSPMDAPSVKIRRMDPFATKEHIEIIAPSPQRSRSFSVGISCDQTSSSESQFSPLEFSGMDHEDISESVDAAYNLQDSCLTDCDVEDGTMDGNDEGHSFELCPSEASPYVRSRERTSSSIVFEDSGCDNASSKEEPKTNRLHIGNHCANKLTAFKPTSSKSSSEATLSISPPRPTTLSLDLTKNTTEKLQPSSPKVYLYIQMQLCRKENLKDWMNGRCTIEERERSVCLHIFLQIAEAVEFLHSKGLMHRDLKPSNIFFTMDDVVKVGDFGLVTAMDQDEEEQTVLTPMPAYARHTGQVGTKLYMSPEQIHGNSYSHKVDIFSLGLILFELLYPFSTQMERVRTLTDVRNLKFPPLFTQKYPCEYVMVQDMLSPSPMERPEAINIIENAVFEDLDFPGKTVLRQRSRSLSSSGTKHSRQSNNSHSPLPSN
STAT3 blocker: IL-6 driven STAT3 reporter inhibitors, primary screen, U3A cells, luciferase, luminescence, MLSCN library; 190,000 compounds, 0.89% hits; AID 862, 2007; IL-6 STAT3-luciferase reporter; host cell line lacks STAT1; inhibition, % at 5.5 µM;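 active means inhibition above the mean inhibition across all screened compounds plus 3 SD, cut at about 44% in these data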;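 further: 0% = DMSO only wells and 100% = 100 µM nifuroxazide control wells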
Platelet DG rel: inhibitors of platelet dense granule secretion, primary screen, cell-based, MLPCN, human platelets; AID 1663, 2009; 300,000 compounds, 0.22% hits; inhibition, %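 (compounds screened at 7.5 µM in platelet-rich plasma)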; human platelet-rich plasma, SFLLRN dense granule ATP release, luminescence;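 active means mean replicate score, as percent of positive control, at or above 50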
STAT1 inh: STAT1 signaling inhibitors, primary screen, cell-based, HTS, luciferase reporter | NIH 3T3 STAT1-luciferase reporter, IFN-gamma, luminescence | inhibition, % at 5.5 µM | 200,000 compounds, 0.35% hits | AID 920, 2007;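 active means inhibition above a set limit, the mean inhibition across all tested compounds plus 3 SD, cut at about 34% in these data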;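 further: 0% = IFN-gamma with DMSO and 100% = IFN-gamma with 300 µM nifuroxazide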
STAT3 act-2: STAT3 reporter potentiators, retest of hits, confirmation, U3A cells, luciferase, luminescence; shares compounds with STAT3 act-1; potentiation (% of control), % at 5.7 µM; 1,200 compounds, 64% hits; IL-6 potentiation; U3A cells lack STAT1; 100 means same as IL-6 alone; AID 1267, 2008;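 active means percent activation of the STAT3 luciferase reporter above a set limit taken from the earlier primary screen, cut at about 130% in these data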;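 further: 0% = background signal of medium plus substrate and 100% = median of IL-6 with DMSO wells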
NFkB act 2: NF-kB reporter activators in human cells, counter-screen for STAT3 activator project. shares compounds with STAT3 act-1. NF-kappaB reporter activation. activation (% of control), % at 5.7 µM. 1,200 compounds, 11% hits. AID 1309, 2008; in the data active means activation above about 120%;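 further: reporter induced by TNF-alpha stimulation; 100% = median of stimulated DMSO wells and 0% = no signal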
STAT1 act: STAT1 reporter activators, IFN-gamma induced, counter-screen for STAT3 activator project, cell-based, NIH 3T3, luciferase luminescence; shares compounds with STAT3 act-1; activation (% of control), % at 5.7 µM; 1,200 compounds, 13% hits; AID 1318, 2008; NIH 3T3 STAT1-luciferase reporter;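 active means activation above the solvent-only control well mean plus 3 SD, set per screening run, cut at about 120% in these data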;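 further: 100% = IFN-gamma with DMSO median signal so 100% means no change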
Active calls of the source: *; u = inconclusive; x = not tested or not shown.

SMILES	STAT3 act-1	PERK inhibitor	STAT3 blocker	Platelet DG rel	STAT1 inh	STAT3 act-2	NFkB act 2	STAT1 act
CCOC(=O)C1=C(CSc2nc(-c3ccccc3)ccc2C#N)OC(N)=C(C#N)C1c1cccnc1 (stereo not drawn)	137*	0	-48	-10	-8	129	120	117
O=C(N/N=C/c1cccs1)c1cc(-c2ccncc2)nc2ccccc12	138*	0	-40	-10	-9	102	125*	106
CC1CCOC2(O1)C(=O)N(CN1CCN(c3ccccc3F)CC1)c1ccccc12 (stereo not drawn)	148*	1	-54	0	5	119	99	82
COC(=O)c1ccc(NC(=O)CSc2ccc(-c3ccccn3)nn2)cc1	x	x	x	2	x	x	x	x
CC(C)(C)c1ccc(OCCC(=O)Nc2cccc(S(=O)(=O)N3CCOCC3)c2)cc1	x	x	x	-1	x	x	x	x
N/C(=N\OC(=O)c1cccc2ccccc12)c1ccc(Br)cc1	139*	1	-46	3	3	135*	107	106
Cc1ccc2nc(C)c(C(=O)NN=C3CCCCCC3)n2c1	105	-1	-1	-2	1	x	x	x
O=C1CC(c2ccccc2Cl)=NN(c2ncnc3ccccc23)C1=O	148*	0	-60	2	-9	146*	109	111
COc1ccccc1-c1cc(C(=O)N/N=C/c2cccs2)c2ccccc2n1	139*	-1	-49	-5	0	138*	105	97
CCn1c(SCC(=O)N/N=C/C=C\c2ccccc2[N+](=O)[O-])nnc1-c1ccccc1	142*	1	-38	-3	9	150*	117	110
Cc1ccc(/C(O)=C2\C(=O)C(=O)N(C)C2c2ccccc2[N+](=O)[O-])cc1 (stereo not drawn)	x	x	x	11	x	x	x	x
Cc1ccc(S(=O)(=O)N(C)CC(=O)N2CC(C)OC(C)C2)cc1 (stereo not drawn)	x	x	x	-10	x	x	x	x
CC(NC(=O)C1CCN(S(=O)(=O)c2ccc3c(c2)NC(=O)CO3)CC1)c1ccccc1 (stereo not drawn)	x	x	x	5	x	x	x	x
O=C(NN=C1CCCCCCC1)c1ccc2ccccc2n1	154*	1	-63	5	-12	140*	107	119
CCOC(=O)/C=C/c1ccc2c(c1)S(=O)(=O)N(c1cccc(OC)c1)[C@H]2CC(=O)OCC	x	x	x	7	x	x	x	x
COc1cccc(-c2cc(=O)c3cc(NC(=O)c4ccccc4)ccc3[nH]2)c1	110	1	-15	8	-1	x	x	x
Cc1ccc(OCC(=O)Nc2cccc3nsnc23)c(C)c1	145*	2	-53	2	5	131	105	94
O=C(C=C1NCCN1)c1ccccc1	x	x	x	1	x	x	x	x
Cc1ccc(CNC(=O)COc2ccc(S(=O)(=O)N3CCCC3)cc2)cc1	x	x	x	-22	x	x	x	x
Cn1c(CN2CCN(c3cccc(Cl)c3)CC2)nc2ccccc21	139*	0	-42	3	4	123	108	104
CCN(CC)CCn1c(NC(=O)c2ccccc2O)nc2ccccc21	x	x	x	-11	x	x	x	x
NC(=S)N/N=C/c1ccc(-c2ccc(Cl)c(Cl)c2)o1	191*	2	-103	6	-2	145*	109	111
CCOC(=O)c1ccc(NC2=CC(=O)C(=O)c3ccccc32)cc1	144*	0	-46	9	0	128	107	102
Cn1c(SCC(=O)N=Nc2c(O)[nH]c3ccccc23)nc2ccccc21	123	0	-26	u	-4	x	x	x
CC(=O)Nc1nc(-c2ccc(Cl)cc2)nc(C)c1C(C)=O	137*	1	-42	-4	12	122	103	96
SMILES	STAT3 act-1	PERK inhibitor	STAT3 blocker	Platelet DG rel	STAT1 inh	STAT3 act-2	NFkB act 2	STAT1 act
CCOC(=O)N1CCN(C(=O)c2ccc3c(=O)n(-c4ccc(OC)cc4)c(=S)[nH]c3c2)CC1	99	1	8	-2	10	x	x	x
COc1cccc(-c2nnc(SCC(=O)Nc3cc(C)on3)o2)c1	104	1	-3	6	-5	x	x	x
C=CCCOc1ccccc1C(N)=O	x	2	x	-2	x	x	x	x
Cc1cc(=O)oc2c(C)c(OC(C)C(=O)NCc3ccccn3)ccc12 (stereo not drawn)	x	x	x	-10	x	x	x	x
Cn1nc(-c2ccc(Cl)cc2)c2cc(C(=O)NC3CC3)sc21	174*	0	-86	-1	-1	185*	123*	135*
CCN(CC)CCCC(C)NC(=O)c1cccc(S(=O)(=O)N2CCc3ccccc32)c1 (stereo not drawn)	140*	0	-43	-6	0	148*	102	100
Cc1[nH]c2ccccc2c1Cc1nnc(SCC(N)=O)o1	153*	3	-66	3	11	103	100	96
O=Cc1cc2ccccc2nc1SCc1ccc(Cl)cc1	161*	1	-65	-7	-12	130	101	102
O=C(COc1ccccc1CNCc1ccccc1)Nc1ccccc1	143*	-2	-51	-2	-6	123	111	105
CCC(C)(C)C1CCc2c(sc(NC(=O)c3cccs3)c2C(N)=O)C1 (stereo not drawn)	93	0	10	-6	16	x	x	x
CCOC(=O)CN1C=C(c2ccc3ccccc3n2)C(C[N+](=O)[O-])c2ccccc21 (stereo not drawn)	157*	-1	-59	-1	0	136*	108	104
CCC(C)NC(=O)C(NS(=O)(=O)c1cccc2nsnc12)c1ccccc1 (stereo not drawn)	139*	-1	-39	2	1	96	115	117
CCCSc1ccc(C(=O)Nc2ccc(Cl)cc2)cn1	106	1	-2	1	-33	x	x	x
Cc1ccc(N(C(=O)c2csnn2)C(C(=O)NC2CCCCC2)c2ccncc2)c(C)c1 (stereo not drawn)	x	x	x	-1	x	x	x	x
O=C(CSc1nc(C2CC2)nc2ccccc12)N1CCCCC1	x	x	x	-2	x	x	x	x
CCC(=O)Nc1cc(SCCO)cc([N+](=O)[O-])c1	100	1	1	0	2	x	x	x
C(=N\Nc1ncnc2sc3c(c12)CCC3)/c1cccs1	152*	-2	-59	-11	8	142*	110	95
CCc1c(C)nc2ncnn2c1Nc1ccc(C)cc1	x	x	x	-1	x	x	x	x
